# Measured values taken from ChEMBL document CHEMBL3232844, “Synthesis and structure activity relationships of schweinfurthin indoles” (2014).
# Columns and labels:
# Format in all cases: functional
# [1] = tested on: NCI-H460; experiment: Cytotoxicity against human NCI-H460 cells; conditions: read-out: pTGI (converted)
# Outline: (§1)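 Tested in a 60-cell-line human tumor panel screen; the read-out is growth inhibition, reported as GI50 for each cell line.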
# [2] = tested on: HCT-116; experiment: Cytotoxicity against human HCT116 cells; outline: as §1
# [3] = tested on: SK-MEL-2; experiment: Cytotoxicity against human SK-MEL-2 cells; outline: as §1
# [4] = tested on: SF-539; experiment: Cytotoxicity against human SF539 cells; outline: as §1
# [5] = tested on: IGROV-1; experiment: Cytotoxicity against human IGROV1 cells; outline: as §1
# [6] = tested on: NCI-H226; experiment: Cytotoxicity against human NCI-H226 cells; outline: as §1
# [7] = Cytotoxicity against human UACC257 cells
# Outline: (§2)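 Cell line run as part of the 60-cell-line screening panel; growth inhibition was reported as a GI50 for each line.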
# [8] = tested on: PC-3; experiment: Cytotoxicity against human PC3 cells; outline: as §1
# [9] = tested on: HT-29; experiment: Cytotoxicity against human HT-29 cells; outline: as §1
# [10] = tested on: 786-0; experiment: Cytotoxicity against human 786-0 cells; outline: as §1
# [11] = tested on: COLO 205; experiment: Cytotoxicity against human COLO205 cells; outline: as §1
# [12] = tested on: SNB-75; experiment: Cytotoxicity against human SNB75 cells; outline: as §2
# [13] = tested on: LOX IMVI; experiment: Cytotoxicity against human LOXIMVI cells; outline: as §1
# [14] = Cytotoxicity against human OVCAR8 cells; outline: as §1
# [15] = tested on: CAKI-1; experiment: Cytotoxicity against human Caki1 cells; outline: as §1
# [16] = Cytotoxicity against human NCI-ADR-RES cells; outline: as §1
# [17] = tested on: MCF7; experiment: Cytotoxicity against human MCF7 cells; outline: as §1
# [18] = Cytotoxicity against human UACC62 cells; conditions: UACC-62, read-out: pLC50 (the source's name) (converted); outline: as §2
# [19] = tested on: MOLT-4; experiment: Cytotoxicity against human MOLT4 cells; outline: as §1
# [20] = tested on: BT-549; experiment: Cytotoxicity against human BT549 cells; outline: as §1
# [21] = tested on: SK-MEL-5; experiment: Cytotoxicity against human SK-MEL-5 cells; conditions: read-out: pLC50 (the source's name) (converted); outline: as §1
# [22] = tested on: RXF 393; experiment: Cytotoxicity against human RXF393 cells; outline: as §1
# [23] = tested on: SF-268; experiment: Cytotoxicity against human SF268 cells; outline: as §1
# [24] = read-out: pLC50 (the source's name) (converted)
compound,measurement,setting,value
COc1cc(/C=C/c2cc(O)c3c(c2)C[C@@H]2C(C)(C)[C@H](O)CC[C@@]2(C)O3)cc2c1ccn2C,TGI,[1],23.4 µM
same,GI50,[2],0.407 µM
same,CC50,[2]; [24],35.5 µM
same,TGI,[2]; read-out: pTGI (converted),13.5 µM
same,GI50,[3],2.29 µM
same,CC50,[3]; [24],43.7 µM
same,TGI,[3]; read-out: pTGI (converted),17 µM
same,GI50,[4],1.62 µM
same,CC50,[4]; [24],45.7 µM
same,TGI,[4]; read-out: pTGI (converted),13.2 µM
same,GI50,[5],10.7 µM
same,CC50,[5]; [24],89.1 µM
same,TGI,[5]; read-out: pTGI (converted),25.7 µM
same,GI50,[6],16.2 µM
same,CC50,[6]; [24],89.1 µM
same,TGI,[6]; read-out: pTGI (converted),60.3 µM
same,GI50,[7]; UACC-257,0.0389 µM
same,CC50,"[7]; UACC-257, read-out: pLC50 (the source's name) (converted)",64.6 µM
same,TGI,"[7]; UACC-257, read-out: pTGI (converted)",25.1 µM
same,GI50,[8],0.741 µM
same,LC50,[8],89.1 µM
same,TGI,[8]; read-out: pTGI (converted),38 µM
same,GI50,[9],6.03 µM
same,CC50,[9]; [24],41.7 µM
same,TGI,[9]; read-out: pTGI (converted),15.1 µM
same,GI50,[10],0.0275 µM
same,LC50 (concentration killing 50% of cells),[10],7.94 µM
same,TGI,[10]; read-out: pTGI (converted),1.7 µM
same,GI50,[11],5.62 µM
same,CC50,[11]; [24],42.7 µM
same,TGI,[11]; read-out: pTGI (converted),17.8 µM
same,GI50,[12],0.0525 µM
same,CC50,[12]; [24],35.5 µM
same,TGI,[12]; read-out: pTGI (converted),5.37 µM
same,GI50,[13],0.123 µM
same,CC50,[13]; [24],26.9 µM
same,TGI,[13]; read-out: pTGI (converted),4.57 µM
same,GI50,[14]; OVCAR-8,4.27 µM
same,CC50,"[14]; OVCAR-8, read-out: pLC50 (the source's name) (converted)",89.1 µM
same,TGI,"[14]; OVCAR-8, read-out: pTGI (converted)",39.8 µM
same,GI50,[15],0.479 µM
same,LC50,[15],89.1 µM
same,TGI,[15]; read-out: pTGI (converted),9.12 µM
same,GI50,[16],9.55 µM
same,CC50,[16]; [24],89.1 µM
same,TGI,[16]; read-out: pTGI (converted),46.8 µM
same,GI50,[17],0.661 µM
same,LC50,[17],50.1 µM
same,TGI,[17]; read-out: pTGI (converted),12.3 µM
same,CC50,[18],21.4 µM
same,GI50,[19],0.0389 µM
same,CC50,[19]; [24],89.1 µM
same,TGI,[19]; read-out: pTGI (converted),14.8 µM
same,GI50,[20],0.138 µM
same,CC50,[20]; [24],52.5 µM
same,TGI,[20]; read-out: pTGI (converted),20.4 µM
same,CC50,[21],12 µM
same,GI50,[22],0.00891 µM
same,LC50,[22],27.5 µM
same,TGI,[22]; read-out: pTGI (converted),1.58 µM
same,GI50,[23],0.0129 µM
same,CC50,[23]; [24],69.2 µM
same,TGI,[23]; read-out: pTGI (converted),24 µM
